# According to ChEMBL document CHEMBL4346742, “The parmodulin NRD-21 is an allosteric inhibitor of PAR1 Gq signaling with improved anti-inflammatory activity and stability” (Bioorg Med Chem, 2019):
# pIC50: −log10 of the molar value. Activity calls are given as the source filed them. No cut-off for these calls is given here.
# Columns and labels:
# [1] = biological target: T1, Proteinase-activated receptor 1 (Homo sapiens) (UniProt P25116); test: Negative allosteric modulation of PAR1 in human EAhy926 cells assessed as reduction in TFLLRN-NH2-induced intracellular calcium mobilization at 10 uM incubated for 15 mins followed by TFLLRN-NH2 addition by Fluo-4-AM dye based fluorescence assay relative to control; type: functional, cell-based
# T1 sequence (whole entry): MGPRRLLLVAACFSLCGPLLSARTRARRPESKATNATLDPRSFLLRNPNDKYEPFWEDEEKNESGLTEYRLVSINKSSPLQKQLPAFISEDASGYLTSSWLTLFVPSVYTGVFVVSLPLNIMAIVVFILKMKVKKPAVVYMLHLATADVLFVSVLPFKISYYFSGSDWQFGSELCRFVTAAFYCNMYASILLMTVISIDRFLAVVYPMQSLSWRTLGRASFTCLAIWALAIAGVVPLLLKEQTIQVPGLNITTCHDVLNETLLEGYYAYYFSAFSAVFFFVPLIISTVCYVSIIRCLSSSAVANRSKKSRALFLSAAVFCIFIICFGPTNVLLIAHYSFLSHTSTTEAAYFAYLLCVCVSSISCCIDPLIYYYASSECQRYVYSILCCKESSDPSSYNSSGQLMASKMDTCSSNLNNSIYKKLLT
# Procedure, shortened: (§1)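 Adherent EA.hy926 endothelial cells in 96-well format, intracellular Ca2+ mobilization triggered by PAR1 agonist TFLLRN-NH2 at 5 µM; single-point % inhibition at 10 µM (n = 4 wells, SEM); 7-point concentration-response curves, 3 wells per concentration, pIC50 from 4-variable non-linear regression; average IC50 ± SEM over independent assays.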
# [2] = biological target: T1, Proteinase-activated receptor 1 (Homo sapiens); test: Reversible inhibition of PAR1 in human EAhy926 cells assessed as reduction in TFLLRN-NH2-induced intracellular calcium mobilization at 10 uM incubated for 15 mins and washed in buffer followed by TFLLRN-NH2 addition by Fluo-4-AM dye based fluorescence assay relative to control; type: functional, cell-based
# [3] = Solubility in 2.5% DMSO; type: physicochemical
# Procedure, shortened: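 Kinetic aqueous solubility assay with 2.5% DMSO.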
# HUVEC (human) = test: Antiinflammatory activity in human HUVEC cells assessed as inhibition of TNFalpha-induced TF expression at 10 uM preincubated for 1 hr followed by TNFalpha addition and measured after 3 hrs by qPCR analysis
# [4] = Stability in human microsomes for 1 hr; type: ADME, Microsome; conditions: read-out: Stability
# Procedure, shortened: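 Human liver microsomes, % remaining after 1 h.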
# [5] = biological target: Beta-1 adrenergic receptor (Homo sapiens) (UniProt P08588); test: Inhibition of beta1 adrenoceptor (unknown origin) at 10 uM by radio ligand binding assay
# Chain of Beta-1 adrenergic receptor (Homo sapiens) (P08588 whole entry, looked up): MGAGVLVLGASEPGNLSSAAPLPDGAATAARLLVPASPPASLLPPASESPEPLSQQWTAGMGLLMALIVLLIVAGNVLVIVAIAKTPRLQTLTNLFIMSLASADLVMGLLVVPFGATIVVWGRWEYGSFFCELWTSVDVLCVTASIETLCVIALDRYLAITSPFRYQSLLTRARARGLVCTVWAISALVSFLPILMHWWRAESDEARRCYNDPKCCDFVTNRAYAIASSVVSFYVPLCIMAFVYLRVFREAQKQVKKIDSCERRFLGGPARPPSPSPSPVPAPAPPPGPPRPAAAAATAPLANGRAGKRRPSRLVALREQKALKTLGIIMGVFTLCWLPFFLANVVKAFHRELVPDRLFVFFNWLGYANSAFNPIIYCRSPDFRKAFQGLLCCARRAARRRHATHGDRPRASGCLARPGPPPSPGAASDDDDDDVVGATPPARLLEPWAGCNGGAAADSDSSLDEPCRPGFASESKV
# [6] = biological target: T2, Proteinase-activated receptor 1 (Homo sapiens, UniProt P25116); test: Negative allosteric modulation of PAR1 in human EAhy926 cells assessed as reduction in TFLLRN-NH2-induced intracellular calcium mobilization incubated for 15 mins followed by TFLLRN-NH2 addition by Fluo-4-AM dye based fluorescence assay; type: functional, cell-based; conditions: for pIC50: read-out: IC50; procedure, shortened: as §1
# T2 sequence (P25116 whole entry): T1 sequence (whole entry)
# Platelet = test: Antiplatelet activity in human washed platelets assessed as inhibition of SFLLRN-NH2-induced platelet aggregation at 10 uM incubated for 2 mins followed by SFLLRN-NH2 addition and monitored for 5 mins by lumi-aggregometery
# [7] = Stability in mouse plasma at 10 uM measured at 4 hrs by LC-MS analysis; type: ADME, cell-free
# Procedure, shortened: (§2)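 Compound incubated in mouse or human plasma; % parent remaining at 4 h.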
# [8] = biological target: Beta-3 adrenergic receptor (Homo sapiens) (UniProt P13945); test: Inhibition of beta3 adrenoceptor (unknown origin) at 10 uM by radio ligand binding assay
# Chain of Beta-3 adrenergic receptor (Homo sapiens) (P13945 whole entry, looked up): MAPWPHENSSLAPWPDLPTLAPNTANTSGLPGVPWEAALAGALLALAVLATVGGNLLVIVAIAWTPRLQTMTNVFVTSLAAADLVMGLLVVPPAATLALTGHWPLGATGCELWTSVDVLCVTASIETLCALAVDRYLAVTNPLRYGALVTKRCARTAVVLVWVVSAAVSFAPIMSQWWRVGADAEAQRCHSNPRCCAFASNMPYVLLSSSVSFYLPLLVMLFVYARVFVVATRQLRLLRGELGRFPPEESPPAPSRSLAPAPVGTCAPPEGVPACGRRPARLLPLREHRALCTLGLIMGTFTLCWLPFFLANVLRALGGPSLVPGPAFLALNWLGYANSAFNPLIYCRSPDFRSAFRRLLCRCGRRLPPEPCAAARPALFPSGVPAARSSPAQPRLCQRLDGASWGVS
# [9] = biological target: Translocator protein (Rattus norvegicus) (UniProt P16257); test: Inhibition of rat PBR at 10 uM
# Chain of Translocator protein (Rattus norvegicus) (P16257 whole entry, looked up): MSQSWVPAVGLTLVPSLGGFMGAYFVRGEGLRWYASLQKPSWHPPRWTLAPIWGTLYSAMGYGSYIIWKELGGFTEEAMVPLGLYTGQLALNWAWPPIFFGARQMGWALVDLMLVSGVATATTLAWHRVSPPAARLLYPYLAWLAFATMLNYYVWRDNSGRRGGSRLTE
# [10] = biological target: Proteinase-activated receptor 2 (Homo sapiens) (UniProt P55085); test: Negative allosteric modulation of PAR2 in human EAhy926 cells assessed as reduction in SLIGKV-NH2-induced intracellular calcium mobilization at 0.316 to 10 uM incubated for 15 mins followed by TFLLRN-NH2 addition by Fluo-4-AM dye based fluorescence assay relative to control; type: functional, cell-based
# Chain of Proteinase-activated receptor 2 (Homo sapiens) (P55085 whole entry): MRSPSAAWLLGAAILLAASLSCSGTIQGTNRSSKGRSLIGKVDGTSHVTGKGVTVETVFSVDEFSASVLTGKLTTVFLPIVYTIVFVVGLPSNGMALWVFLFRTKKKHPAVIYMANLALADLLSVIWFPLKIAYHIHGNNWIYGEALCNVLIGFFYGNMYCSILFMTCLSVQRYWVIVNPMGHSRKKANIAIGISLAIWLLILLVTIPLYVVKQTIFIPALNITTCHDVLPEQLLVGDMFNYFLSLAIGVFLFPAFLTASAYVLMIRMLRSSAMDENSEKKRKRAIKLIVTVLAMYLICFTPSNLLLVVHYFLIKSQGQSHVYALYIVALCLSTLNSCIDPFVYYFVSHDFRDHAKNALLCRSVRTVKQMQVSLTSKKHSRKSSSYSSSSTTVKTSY
# HepG2 = test: Cytotoxicity against human HepG2 cells assessed as reduction in cell viability; type: cell-based
# Procedure, shortened: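 Human HepG2 cells; cytotoxicity reported as CC50.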
# [11] = Stability in human plasma at 10 uM measured at 4 hrs by LC-MS analysis; type: ADME, cell-free; procedure, shortened: as §2
# [12] = biological target: T1, Proteinase-activated receptor 1 (Homo sapiens); test: Negative allosteric modulation of PAR1 in human EAhy926 cells assessed as reduction in TFLLRN-NH2-induced intracellular calcium mobilization incubated for 15 mins followed by TFLLRN-NH2 addition by Fluo-4-AM dye based fluorescence assay relative to control; type: functional, cell-based; procedure, shortened: as §1
# [13] = biological target: T1, Proteinase-activated receptor 1 (Homo sapiens); test: Negative allosteric modulation of PAR1 in human EAhy926 cells assessed as reduction in TFLLRN-NH2-induced intracellular calcium mobilization at 31.6 uM incubated for 15 mins followed by TFLLRN-NH2 addition by Fluo-4-AM dye based fluorescence assay relative to control; type: functional, cell-based
# [14] = biological target: T1, Proteinase-activated receptor 1 (Homo sapiens); conditions: 0.316 uM
# [15] = Stability in human plasma at 20 uM measured at 4 hrs by LC-MS analysis; type: ADME, cell-free; procedure, shortened: as §2
# [16] = biological target: T1, Proteinase-activated receptor 1 (Homo sapiens); test: Negative allosteric modulation of PAR1 in human EAhy926 cells assessed as reduction in TFLLRN-NH2-induced intracellular calcium mobilization at 0.0316 to 3.16 uM incubated for 15 mins followed by TFLLRN-NH2 addition by Fluo-4-AM dye based fluorescence assay relative to control
# [17] = biological target: Sodium-dependent noradrenaline transporter (Homo sapiens) (UniProt P23975); test: Inhibition of NET receptor (unknown origin) at 10 uM
# Chain of Sodium-dependent noradrenaline transporter (Homo sapiens) (P23975 whole entry): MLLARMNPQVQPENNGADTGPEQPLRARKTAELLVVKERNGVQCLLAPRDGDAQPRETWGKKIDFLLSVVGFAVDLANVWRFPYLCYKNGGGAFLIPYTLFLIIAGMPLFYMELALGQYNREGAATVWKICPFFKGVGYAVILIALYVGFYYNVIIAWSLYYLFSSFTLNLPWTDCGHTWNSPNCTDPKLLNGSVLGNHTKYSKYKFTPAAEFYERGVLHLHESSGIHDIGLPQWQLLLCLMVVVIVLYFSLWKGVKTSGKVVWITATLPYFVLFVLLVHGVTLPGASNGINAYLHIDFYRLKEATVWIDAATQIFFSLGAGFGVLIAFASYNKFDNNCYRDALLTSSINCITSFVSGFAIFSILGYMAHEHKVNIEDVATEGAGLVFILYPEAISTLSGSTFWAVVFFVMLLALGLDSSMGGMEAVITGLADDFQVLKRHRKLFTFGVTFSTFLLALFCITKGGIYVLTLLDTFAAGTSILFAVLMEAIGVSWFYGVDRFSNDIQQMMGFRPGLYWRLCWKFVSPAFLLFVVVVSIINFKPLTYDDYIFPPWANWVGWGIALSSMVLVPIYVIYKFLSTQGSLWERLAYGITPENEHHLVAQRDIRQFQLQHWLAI
# [18] = Stability in mouse plasma at 20 uM measured at 4 hrs by LC-MS analysis; type: ADME, cell-free; procedure, shortened: as §2
structure (smiles),measurement,setting,value
COCCC(=O)Nc1cccc(NC(=O)c2ccccc2Br)c1,inhibition,[1],39%
CC(C)CC(=O)Nc1cccc(NC(=O)c2ccccc2Br)c1,inhibition,[1],82%
CC(C)(C)OC(=O)N1CCC[C@@H]1C(=O)Nc1cccc(NC(=O)c2ccccc2Br)c1,inhibition,[1],65%
COCCNc1cccc(NC(=O)c2ccccc2Br)c1,inhibition,[1],43%
COC(C)C(=O)Nc1cccc(NC(=O)c2ccccc2Br)c1 (stereo not drawn),inhibition,[1],58%
CCOC(=O)Nc1cccc(NC(=O)c2ccccc2Br)c1,inhibition,[1],60%
O=C(O)CC(=O)Nc1cccc(NC(=O)c2ccccc2Br)c1,inhibition,[1],37%
CCC(C)C(=O)Nc1cccc(NC(=O)c2ccccc2Br)c1 (stereo not drawn),inhibition,[1],27%
CCCC(=O)Nc1cccc(NC(=O)c2ccccc2Br)c1,inhibition,[2],Active
same,solubility kinetic,[3],24 µM
same,inhibition,HUVEC (human),Active
same,remaining at 1 h,[4],99%
same,inhibition,[5],49%
same,pIC50,[6],6.24
same,inhibition at 10 µM,Platelet,100%
same,Stability,[7],< 1%
same,inhibition,[8],32%
same,inhibition,[9],84%
same,inhibition,[10],inactive
same,CC50,HepG2,> 150 µM
same,Stability,[11],79%
COCC(=O)Nc1cccc(NC(=O)c2ccccc2Br)c1,inhibition,[1],38%
CC(C)[C@H](O)C(=O)Nc1cccc(NC(=O)c2ccccc2Br)c1,inhibition,[1],48%
CN(C)CC(=O)Nc1cccc(NC(=O)c2ccccc2Br)c1,inhibition,[1],3%
O=C(Nc1cccc(NC(=O)C2CCCO2)c1)c1ccccc1Br (stereo not drawn),inhibition,[1],42%
CCCNC(=O)c1cccc(NC(=O)c2ccccc2Br)c1,inhibition,[12],50%
same,pIC50,[6],6.66
same,inhibition,[1],63%
O=C(Nc1cccc(NC(=O)c2ccccc2Br)c1)c1cocn1,inhibition,[2],Active
same,pIC50,[6],6.38
same,inhibition,[10],inactive
same,inhibition,[13],50%
same,inhibition,[1],82%
O=C(Nc1cccc(NC(=O)C2CCCC2)c1)c1ccccc1Br,inhibition,[1],65%
CCCNCc1cccc(NC(=O)c2ccccc2Br)c1,inhibition,[1],17%
CCOC(=O)N[C@@H]1CC[C@@H]2[C@@H](C1)C[C@H]1C(=O)O[C@H](C)[C@H]1[C@H]2/C=C/c1ccc(-c2cccc(F)c2)cn1,inhibition,[2],inactive
same,inhibition,[14],> 75%
same,inhibition,[10],inactive
O=C(Nc1cccc(NC(=O)c2ccccc2Br)c1)c1cnco1,Stability,[15],97%
same,inhibition,[2],Active
same,solubility kinetic,[3],17 µM
same,inhibition,HUVEC (human),Active
same,remaining at 1 h,[4],99%
same,inhibition,[16],Active
same,inhibition,[17],31%
same,pIC50,[6],6.43
same,inhibition at 10 µM,Platelet,100%
same,Stability,[18],32%
same,inhibition,[9],67%
same,inhibition,[10],inactive
same,CC50,HepG2,> 150 µM
same,inhibition,[1],90%
CCC(=O)Nc1cccc(NC(=O)c2ccccc2Br)c1,inhibition,[1],54%
NC(=O)CC(=O)Nc1cccc(NC(=O)c2ccccc2Br)c1,inhibition,[1],36%
CCCCC(=O)Nc1cccc(NC(=O)c2ccccc2Br)c1,inhibition,[1],23%
CC(C)(C)OC(=O)N1CCC[C@H]1C(=O)Nc1cccc(NC(=O)c2ccccc2Br)c1,inhibition,[1],-8%
COC(=O)CC(=O)Nc1cccc(NC(=O)c2ccccc2Br)c1,inhibition,[1],11%
O=C(Nc1cccc(NC(=O)c2ccccc2Br)c1)c1ccccc1,inhibition,[1],58%
C#CCCC(=O)Nc1cccc(NC(=O)c2ccccc2Br)c1,IC50,[6]; read-out: pIC50 (converted),> 10000 nM
CCCCOc1cccc(NC(=O)c2ccccc2Br)c1,inhibition,[1],57%
CC(C)[C@@H](O)C(=O)Nc1cccc(NC(=O)c2ccccc2Br)c1,inhibition,[1],25%
COC(=O)Nc1cccc(NC(=O)c2ccccc2Br)c1,inhibition,[1],42%
O=C(Nc1cccc(NC(=O)c2ccccc2Br)c1)c1ccco1,inhibition,[2],Active
same,pIC50,[6],6.49
same,inhibition,[10],inactive
same,inhibition,[1],92%
CCCN(CCC)c1cccc(NC(=O)c2ccccc2Br)c1,inhibition,[1],13%
O=C(Nc1cccc(NC(=O)[C@H]2CCCN2)c1)c1ccccc1Br,inhibition,[1],63%
O=C(Nc1cccc(NC(=O)[C@@H]2CCCN2)c1)c1ccccc1Br,inhibition,[1],4%
O=C(CC(F)(F)F)Nc1cccc(NC(=O)c2ccccc2Br)c1,inhibition,[2],Active
same,pIC50,[6],6.42
same,inhibition,[10],inactive
same,inhibition,[1],88%
CCC(O)C(=O)Nc1cccc(NC(=O)c2ccccc2Br)c1 (stereo not drawn),inhibition,[1],21%
CCCCNc1cccc(NC(=O)c2ccccc2Br)c1,inhibition,[2],Active
same,inhibition,[10],inactive
same,inhibition,[1],85%
O=C(Nc1cccc(NC(=O)C2CCOC2)c1)c1ccccc1Br (stereo not drawn),inhibition,[1],44%
